The source of these data is ChEMBL document CHEMBL3352107, “Development of radamide analogs as Grp94 inhibitors” (Bioorg Med Chem, 2014).

Chain of Endoplasmin (Homo sapiens) (P14625 whole entry): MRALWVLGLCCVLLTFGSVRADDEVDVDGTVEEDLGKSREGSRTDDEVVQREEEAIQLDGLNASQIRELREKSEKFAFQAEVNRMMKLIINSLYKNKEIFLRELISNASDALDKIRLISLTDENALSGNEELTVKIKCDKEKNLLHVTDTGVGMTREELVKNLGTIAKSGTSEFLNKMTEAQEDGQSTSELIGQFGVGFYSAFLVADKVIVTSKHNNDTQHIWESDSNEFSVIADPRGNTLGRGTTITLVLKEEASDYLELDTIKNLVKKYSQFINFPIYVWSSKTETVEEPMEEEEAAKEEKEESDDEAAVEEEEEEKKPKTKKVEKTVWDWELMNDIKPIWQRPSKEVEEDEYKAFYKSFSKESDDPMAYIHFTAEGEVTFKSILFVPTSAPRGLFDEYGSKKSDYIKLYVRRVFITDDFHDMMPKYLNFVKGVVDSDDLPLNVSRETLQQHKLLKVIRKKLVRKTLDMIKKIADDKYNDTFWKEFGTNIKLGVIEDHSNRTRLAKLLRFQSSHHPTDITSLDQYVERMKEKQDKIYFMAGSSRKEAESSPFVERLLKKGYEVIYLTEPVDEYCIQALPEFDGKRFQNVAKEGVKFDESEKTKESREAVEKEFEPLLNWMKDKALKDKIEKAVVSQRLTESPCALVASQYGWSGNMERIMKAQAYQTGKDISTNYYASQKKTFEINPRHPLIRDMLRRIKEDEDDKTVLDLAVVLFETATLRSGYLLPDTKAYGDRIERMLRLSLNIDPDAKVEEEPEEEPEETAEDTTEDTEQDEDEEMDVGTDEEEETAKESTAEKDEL

One assay addresses Endoplasmin (Homo sapiens) (UniProt P14625). Description: Inhibition of recombinant Grp94 (unknown origin) assessed as tracer bound at 25 uM after 24 hrs by fluorescence polarization assay relative to control. More on the design: scale not given: the % may be the effect or the level left. The essentials: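 Single-point screen at 25 μM. Recombinant cGrp94 (10 nM) and FITC-geldanamycin tracer (6 nM) incubated 24 h at 4°C with rocking in HEPES pH 7.3 buffer containing molybdate, DTT, NP-40 and BGG (1% DMSO). Polarization read at 485/528 nm. Percent tracer bound scaled between DMSO mP (100%) and free tracer mP (0%). Geldanamycin 50 nM was the positive control. Triplicate.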
As to `COC(=O)c1c(O)cc(O)c(Cl)c1CCC(=O)Nc1ncns1`, the Activity came to 10.2%.
On to `COC(=O)c1c(O)cc(O)c(Cl)c1CCC(=O)Nc1ccc(I)cc1`, for which the Activity amounted to 29.8%.
Take `COC(=O)c1c(O)cc(O)c(Cl)c1CCC(=O)Nc1ccncc1`: the Activity was found to be 34.9%.
The same measure, in the same setting: the result for `COC(=O)c1c(O)cc(O)c(Cl)c1CCC(=O)Nc1ccc(Br)cc1Br` reads 50.7%; that for `COC(=O)c1c(O)cc(O)c(Cl)c1CCC(=O)Nc1cccc(F)c1`, 11%; that for `COC(=O)c1c(O)cc(O)c(Cl)c1CCC(=O)Nc1ccc(C#N)cc1`, 5.4%.
Take `COC(=O)c1c(O)cc(O)c(Cl)c1CCC(=O)Nc1cc(Cl)ccn1`: the Activity amounted to 7.7%.
Take `COC(=O)c1c(O)cc(O)c(Cl)c1CCC(=O)Nc1cnccn1`: the Activity stood at 16.6%.
Consider `COC(=O)c1c(O)cc(O)c(Cl)c1CCC(=O)Nc1ccc(C(C)C)cc1`, for which the Activity was found to be 59%.
Still for that read-out and setting: under `COC(=O)c1c(O)cc(O)c(Cl)c1CCC(=O)Nc1ccccc1Cl` stands 0.1%.
Regarding `COC(=O)c1c(O)cc(O)c(Cl)c1CCC(=O)Nc1ncccc1Br`, the Activity was found to be 0.2%.
Turning to `COC(=O)c1c(O)cc(O)c(Cl)c1CCC(=O)Nc1ccccc1`, the Activity amounted to 19.8%.
As for `COC(=O)c1c(O)cc(O)c(Cl)c1CCC(=O)Nc1cccc(NC(C)=O)c1`, the Activity came out at 8.3%.
Consider `COC(=O)c1c(O)cc(O)c(Cl)c1CCC(=O)Nc1cnncn1`, for which the Activity was found to be 19.5%.
Same read-out and setting: the result for `COC(=O)c1c(O)cc(O)c(Cl)c1CCC(=O)Nc1ccc(Cl)cc1` reads 15.7%; that for `COC(=O)c1c(O)cc(O)c(Cl)c1CCC(=O)Nc1cccc(N)c1`, 17.4%; that for `COC(=O)c1c(O)cc(O)c(Cl)c1CCC(=O)Nc1ccc(C)cc1`, 18.7%.
For the compound `COC(=O)c1c(O)cc(O)c(Cl)c1CCC(=O)Nc1ccc(N)cc1`, the Activity amounted to 15.7%.
For the compound `COC(=O)c1c(O)cc(O)c(Cl)c1CCC(=O)Nc1ccccc1C`, the Activity turned out to be 3.4%.
Take `COC(=O)c1c(O)cc(O)c(Cl)c1CCC(=O)Nc1ccc(Br)c(Cl)c1`: the Activity is 71.4%.
Take `COC(=O)c1c(O)cc(O)c(Cl)c1CCC(=O)Nc1ccccc1I`: the Activity is 7.9%.
On to `COC(=O)c1c(O)cc(O)c(Cl)c1CCC(=O)Nc1cccc(Cl)c1Br`, for which the Activity is 24.9%.
Regarding `COC(=O)c1c(O)cc(O)c(Cl)c1CCC(=O)N(c1ccccc1)C(C)C`, the Activity worked out at 30.2%.
On to `COC(=O)c1c(O)cc(O)c(Cl)c1CCC(=O)Nc1cccc(OC)c1`, for which the Activity was found to be 27.4%.
`COC(=O)c1c(O)cc(O)c(Cl)c1CCC(=O)Nc1ncccc1Cl`: the Activity amounted to 9.8%.
Regarding `C#Cc1ccc(NC(=O)CCc2c(Cl)c(O)cc(O)c2C(=O)OC)cc1`, the Activity turned out to be 12.7%.
With `COC(=O)c1c(O)cc(O)c(Cl)c1CCC(=O)N(O)c1ccccc1`, the Activity was 2.5%.
The same measure, in the same setting: under `COC(=O)c1c(O)cc(O)c(Cl)c1CCC(=O)N1CCc2ccccc21` stands 23%; under `COC(=O)c1c(O)cc(O)c(Cl)c1CCC(=O)Nc1cc(Cl)cc(Cl)c1`, 15.6%.
For the compound `CCN(C(=O)CCc1c(Cl)c(O)cc(O)c1C(=O)OC)c1ccccc1`, the Activity is 18.6%.
Consider `COC(=O)c1c(O)cc(O)c(Cl)c1CCC(=O)NC1CCCCC1`, for which the Activity stood at 26.1%.
On to `COC(=O)c1c(O)cc(O)c(Cl)c1CCC(=O)Nc1ncc(Cl)s1`, for which the Activity is 22.4%.
`COC(=O)c1c(O)cc(O)c(Cl)c1CCC(=O)Nc1cccc(Cl)c1`: the Activity worked out at 0.1%.
Turning to `COC(=O)c1c(O)cc(O)c(Cl)c1CCC(=O)Nc1nncs1`, the Activity was found to be 8.7%.
With `COC(=O)c1c(O)cc(O)c(Cl)c1CCC(=O)Nc1nnc(Br)s1`, the Activity worked out at 5.1%.
Turning to `COC(=O)c1c(O)cc(O)c(Cl)c1CCC(=O)Nc1ccc(-c2ccccc2)cc1`, the Activity is 85%.
For the compound `COC(=O)c1c(O)cc(O)c(Cl)c1CCC(=O)Nc1cccc(O)c1`, the Activity came to 3.5%.
Same read-out and setting: the result for `COC(=O)c1c(O)cc(O)c(Cl)c1CCC(=O)Nc1ccc(C(F)(F)F)cc1` reads 34.5%; that for `COC(=O)c1c(O)cc(O)c(Cl)c1CCC(=O)Nc1cccc(C(F)(F)F)c1`, 39.4%.
On the same count and under the same terms, under `COC(=O)c1c(O)cc(O)c(Cl)c1CCC(=O)Nc1ccccc1Br` stands 6.1%; under `COC(=O)c1c(O)cc(O)c(Cl)c1CCC(=O)Nc1ccccc1C(F)(F)F`, 13.4%; under `COC(=O)c1c(O)cc(O)c(Cl)c1CCC(=O)Nc1cccc(Br)c1`, 9.3%.
Same read-out and setting: the result for `COC(=O)c1c(O)cc(O)c(Cl)c1CCC(=O)Nc1ccc(F)cc1` reads 10.9%.
In the case of `COC(=O)c1c(O)cc(O)c(Cl)c1CCC(=O)Nc1cccc(Cl)n1`, the Activity was found to be 1.4%.
For `COC(=O)c1c(O)cc(O)c(Cl)c1CCC(=O)Nc1cccnc1`, the Activity was 14.9%.
Consider `COC(=O)c1c(O)cc(O)c(Cl)c1CCC(=O)Nc1ccccc1F`, for which the Activity was determined as 16.3%.
Consider `COC(=O)c1c(O)cc(O)c(Cl)c1CCC(=O)Nc1ncc(Br)s1`, for which the Activity came to 27.7%.
As to `COC(=O)c1c(O)cc(O)c(Cl)c1CCC(=O)N(C)c1ccccc1`, the Activity was 16.7%.
In the case of `COC(=O)c1c(O)cc(O)c(Cl)c1CCC(=O)Nc1ccccc1O`, the Activity amounted to 18%.
`COC(=O)c1c(O)cc(O)c(Cl)c1CCC(=O)NCc1ccccc1`: the Activity is 65.8%.
As to `COC(=O)c1c(O)cc(O)c(Cl)c1CCC(=O)Nc1ccc(O)cc1`, the Activity worked out at 6.5%.
In the case of `COC(=O)c1c(O)cc(O)c(Cl)c1CCC(=O)Nc1ccccc1N`, the Activity came out at 20.5%.
Take `COC(=O)c1c(O)cc(O)c(Cl)c1CCC(=O)Nc1cccnn1`: the Activity is 12.2%.
On to `COC(=O)c1c(O)cc(O)c(Cl)c1CCC(=O)NNc1ccccc1`, for which the Activity was found to be 26.3%.
`COC(=O)c1c(O)cc(O)c(Cl)c1CCC(=O)Nc1ccc(Br)cn1`: the Activity was 0.1%.
On the same count and under the same terms, the result for `COC(=O)c1c(O)cc(O)c(Cl)c1CCC(=O)Nc1ccc(Br)cc1` reads 2.1%.
Regarding `COC(=O)c1c(O)cc(O)c(Cl)c1CCC(=O)Nc1cncnc1`, the Activity was 11.6%.
For `COC(=O)c1c(O)cc(O)c(Cl)c1CCC(=O)Nc1cccc(-c2ccccc2)c1`, the Activity came out at 46.8%.
`COC(=O)c1c(O)cc(O)c(Cl)c1CCC(=O)Nc1ccc(OC)cc1`: the Activity worked out at 19.8%.
As to `COC(=O)c1c(O)cc(O)c(Cl)c1CCC(=O)Nc1ccccc1OC`, the Activity came out at 16.1%.
Regarding `COC(=O)c1c(O)cc(O)c(Cl)c1CCC(=O)NCCc1ccccc1`, the Activity was found to be 33%.
Still for that read-out and setting: under `COC(=O)c1c(O)cc(O)c(Cl)c1CCC(=O)Nc1ncccn1` stands 16.7%.

A further assay shares this target. Description: Inhibition of recombinant Grp94 (unknown origin) assessed as tracer bound at 25 uM after 24 hrs by fluorescence polarization assay relative to HSP90alpha (unknown origin). Put shortly:
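Compounds at 25 μM incubated 24 h with either cGrp94 or Hsp90α plus FITC-geldanamycin tracer (1% DMSO) to compare the two isoforms. Fluorescence polarization gave percent tracer bound, with DMSO as 100% and free tracer as 0%. Geldanamycin 50 nM was the positive control. Triplicate.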
(In general: Fluorescence polarisation rises when a labelled molecule tumbles more slowly, as on binding a larger partner.)
Consider `COC(=O)c1c(O)cc(O)c(Cl)c1CCC(=O)Nc1ccccc1Cl`, for which the Ratio was determined as 8.
In the case of `COC(=O)c1c(O)cc(O)c(Cl)c1CCC(=O)Nc1cccc(Cl)c1`, the Ratio came out at 25.
On the same count and under the same terms, under `COC(=O)c1c(O)cc(O)c(Cl)c1CCC(=O)Nc1ccc(Br)cc1` stands 27.
